Results from ChEMBL document CHEMBL3352276, “Design, synthesis and in vitro antitumor activity of novel N-substituted-4-phenyl/benzylphthalazin-1-ones” (Eur J Med Chem, 2015).
The source made the active and inactive calls. No cut-off for these calls is given here.

test system: HepG2; test: Induction of apoptosis in human HepG2 cells assessed as apoptotic cells after 24 hrs by annexin-V/FITC-propidium iodide staining-based FACS analysis relative to untreated control; type: functional; details: not given
Summary of the method: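 HepG2 cells treated for 24 h, harvested and washed in PBS. 10^5 cells stained with annexin V-FITC and PI from a detection kit. Flow cytometry used unstained cells for voltage and compensation. Early plus late apoptotic quadrants (LR+UR) compared with control. Triplicate experiments.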

Row | Compound | Ratio
1 | O=C(Cn1nc(-c2ccccc2)c2ccccc2c1=O)Nc1cccc(C(F)(F)F)c1 | 2.1
2 | O=C(Cn1nc(Cc2ccccc2)c2ccccc2c1=O)Nc1ccccc1Cl | 9.5
3 | O=C(Cn1nc(-c2ccccc2)c2ccccc2c1=O)Nc1cccc(Cl)c1 | 2.4
4 | O=C(Cn1nc(Cc2ccccc2)c2ccccc2c1=O)Nc1cccc(C(F)(F)F)c1 | 2.7

test system: HT-29; test: Induction of apoptosis in human HT-29 cells assessed as increase in caspase-3 expression at IC50 by sandwich ELISA relative to untreated control; type: functional; details: not given

Row | Compound | Ratio
5 | O=C(Cn1nc(-c2ccccc2)c2ccccc2c1=O)Nc1cccc(Cl)c1 | 5.6

test system: HepG2; test: Induction of apoptosis in human HepG2 cells assessed as down regulation of Bcl2 expression at IC50 by sandwich ELISA relative to untreated control; type: functional; details: not given

Row | Compound | Activity [%]
6 | O=C(Cn1nc(-c2ccccc2)c2ccccc2c1=O)Nc1cccc(C(F)(F)F)c1 | 9.6
7 | O=C(Cn1nc(Cc2ccccc2)c2ccccc2c1=O)Nc1ccccc1Cl | 34
8 | O=C(Cn1nc(-c2ccccc2)c2ccccc2c1=O)Nc1cccc(Cl)c1 | 22
9 | O=C(Cn1nc(Cc2ccccc2)c2ccccc2c1=O)Nc1cccc(C(F)(F)F)c1 | 22

test system: HepG2; test: Cell cycle arrest in human HepG2 cells assessed as reduction in G0/G1 phase at IC50 for 24 hrs by propidium iodide staining-based FACS analysis relative to untreated control; type: functional; details: not given
Summary of the method: (§1)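 HepG2 cells exposed 24 h at each compound's preset concentration. Then washed in ice-cold PBS, fixed in ice-cold 70% ethanol, treated with 0.1 mg/ml RNase and stained with PI. DNA content read by flow cytometry, and phase distribution compared with untreated control. Triplicate experiments.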

Row | Compound | Activity | Ratio
10 | O=C(Cn1nc(-c2ccccc2)c2ccccc2c1=O)Nc1cccc(C(F)(F)F)c1 | inactive | 
11 | O=C(Cn1nc(Cc2ccccc2)c2ccccc2c1=O)Nc1ccccc1Cl |  | 2
12 | O=C(Cn1nc(-c2ccccc2)c2ccccc2c1=O)Nc1cccc(Cl)c1 | inactive | 
13 | O=C(Cn1nc(Cc2ccccc2)c2ccccc2c1=O)Nc1cccc(C(F)(F)F)c1 | 32.3% | 

test system: HepG2; test: Cell cycle arrest in human HepG2 cells assessed as reduction in S phase at IC50 for 24 hrs by propidium iodide staining-based FACS analysis relative to untreated control; type: functional; details: not given; summary of the method: as §1

Row | Compound | Activity | Ratio
14 | O=C(Cn1nc(-c2ccccc2)c2ccccc2c1=O)Nc1cccc(C(F)(F)F)c1 | inactive | 
15 | O=C(Cn1nc(Cc2ccccc2)c2ccccc2c1=O)Nc1ccccc1Cl |  | 1.9
16 | O=C(Cn1nc(-c2ccccc2)c2ccccc2c1=O)Nc1cccc(Cl)c1 | inactive | 

test system: HepG2; test: Induction of apoptosis in human HepG2 cells assessed as increase in caspase-3 expression at IC50 by sandwich ELISA relative to untreated control; type: functional; details: not given

Row | Compound | Ratio
17 | O=C(Cn1nc(-c2ccccc2)c2ccccc2c1=O)Nc1cccc(C(F)(F)F)c1 | 2.5
18 | O=C(Cn1nc(Cc2ccccc2)c2ccccc2c1=O)Nc1ccccc1Cl | 4
19 | O=C(Cn1nc(-c2ccccc2)c2ccccc2c1=O)Nc1cccc(Cl)c1 | 3
20 | O=C(Cn1nc(Cc2ccccc2)c2ccccc2c1=O)Nc1cccc(C(F)(F)F)c1 | 2.8

test system: HepG2; test: Antiproliferative activity against human HepG2 cells after 72 hrs by SRB assay; type: functional, cell-based; details: HepG2, 72 h

Row | Compound | IC50 [µM]
21 | COc1ccc(NC(=O)Cn2nc(Cc3ccccc3)c3ccccc3c2=O)cc1 | 69
22 | O=C(Cn1nc(-c2ccccc2)c2ccccc2c1=O)Nc1cccc(C(F)(F)F)c1 | 3.5
23 | O=C(Cn1nc(Cc2ccccc2)c2ccccc2c1=O)Nc1ccccc1Cl | 1.2
24 | O=C(Cn1nc(Cc2ccccc2)c2ccccc2c1=O)Nc1ccc(F)cc1 | 27
25 | O=C(Cn1nc(-c2ccccc2)c2ccccc2c1=O)Nc1ccc(Cl)cc1 | 10.3
26 | O=C(Cn1nc(-c2ccccc2)c2ccccc2c1=O)Nc1cccc(Cl)c1 | 3.29
27 | COc1cccc2c1C(=O)c1c(O)c3c(c(O)c1C2=O)C[C@@](O)(C(=O)CO)C[C@@H]3O[C@H]1C[C@H](N)[C@H](O)[C@H](C)O1 [DOXORUBICIN] | 3.45
28 | O=C(Cn1nc(Cc2ccccc2)c2ccccc2c1=O)Nc1ccccc1 | 66
29 | O=C(Cn1nc(Cc2ccccc2)c2ccccc2c1=O)Nc1cccc(C(F)(F)F)c1 | 3.52
30 | O=C(Cn1nc(-c2ccccc2)c2ccccc2c1=O)Nc1ccc(F)cc1 | 10.6
31 | O=C(Cn1nc(-c2ccccc2)c2ccccc2c1=O)Nc1ccccc1Cl | 33
32 | O=C(Cn1nc(Cc2ccccc2)c2ccccc2c1=O)Nc1ccc(Cl)cc1 | > 100
33 | O=C(Cn1nc(-c2ccccc2)c2ccccc2c1=O)Nc1ccccc1 | 13.4
34 | O=C(Cn1nc(Cc2ccccc2)c2ccccc2c1=O)Nc1cccc(Cl)c1 | 14.3
35 | COc1ccc(NC(=O)Cn2nc(-c3ccccc3)c3ccccc3c2=O)cc1 | > 100

test system: HepG2; test: Cell cycle arrest in human HepG2 cells assessed as increase in S phase at IC50 for 24 hrs by propidium iodide staining-based FACS analysis relative to untreated control; details: not given

Row | Compound | Activity [%]
36 | O=C(Cn1nc(Cc2ccccc2)c2ccccc2c1=O)Nc1cccc(C(F)(F)F)c1 | 27.7

test system: HepG2; test: Induction of apoptosis in human HepG2 cells assessed as upregulation of Bax expression at IC50 by sandwich ELISA relative to untreated control; type: functional; details: not given

Row | Compound | Activity [%]
37 | O=C(Cn1nc(-c2ccccc2)c2ccccc2c1=O)Nc1cccc(C(F)(F)F)c1 | 44
38 | O=C(Cn1nc(Cc2ccccc2)c2ccccc2c1=O)Nc1ccccc1Cl | 80.2
39 | O=C(Cn1nc(-c2ccccc2)c2ccccc2c1=O)Nc1cccc(Cl)c1 | 43.5
40 | O=C(Cn1nc(Cc2ccccc2)c2ccccc2c1=O)Nc1cccc(C(F)(F)F)c1 | 39.9

test system: HT-29; test: Ratio of doxorubicin IC50 to compound IC50 for human HT-29 cells; type: functional; details: not given

Row | Compound | Ratio IC50
41 | O=C(Cn1nc(-c2ccccc2)c2ccccc2c1=O)Nc1ccc(Cl)cc1 | 1.9
42 | O=C(Cn1nc(-c2ccccc2)c2ccccc2c1=O)Nc1cccc(Cl)c1 | 2.5
43 | O=C(Cn1nc(Cc2ccccc2)c2ccccc2c1=O)Nc1ccc(Cl)cc1 | 2.6
44 | O=C(Cn1nc(Cc2ccccc2)c2ccccc2c1=O)Nc1cccc(Cl)c1 | 2

test system: MCF7; test: Antiproliferative activity against human MCF7 cells after 72 hrs by SRB assay; type: functional, cell-based; details: MCF7, 72 h
Summary of the method: (§2)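 SRB assay. HT-29 grown in DMEM; HepG2 and MCF-7 grown in RPMI-1640, all with 10% heat-inactivated FBS at 37 °C under 5% CO2. Cells seeded at 1000–2000/well, left 24 h, then exposed to a range of concentrations for 72 h. Fixed with 10% TCA for 1 h at 4 °C, stained with 0.4% SRB, OD read at 564 nm. IC50 taken from a Boltzmann sigmoidal nonlinear fit. Mean ± S.D. of three separate experiments.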

Row | Compound | IC50 [µM]
45 | COc1ccc(NC(=O)Cn2nc(Cc3ccccc3)c3ccccc3c2=O)cc1 | 62
46 | O=C(Cn1nc(-c2ccccc2)c2ccccc2c1=O)Nc1cccc(C(F)(F)F)c1 | 58
47 | O=C(Cn1nc(Cc2ccccc2)c2ccccc2c1=O)Nc1ccccc1Cl | 89
48 | O=C(Cn1nc(Cc2ccccc2)c2ccccc2c1=O)Nc1ccc(F)cc1 | 30
49 | O=C(Cn1nc(-c2ccccc2)c2ccccc2c1=O)Nc1ccc(Cl)cc1 | 33
50 | O=C(Cn1nc(-c2ccccc2)c2ccccc2c1=O)Nc1cccc(Cl)c1 | 74
51 | O=C(Cn1nc(Cc2ccccc2)c2ccccc2c1=O)Nc1ccccc1 | 36
52 | O=C(Cn1nc(Cc2ccccc2)c2ccccc2c1=O)Nc1cccc(C(F)(F)F)c1 | 3.85
53 | O=C(Cn1nc(-c2ccccc2)c2ccccc2c1=O)Nc1ccc(F)cc1 | 35
54 | O=C(Cn1nc(-c2ccccc2)c2ccccc2c1=O)Nc1ccccc1Cl | 30
55 | O=C(Cn1nc(Cc2ccccc2)c2ccccc2c1=O)Nc1ccc(Cl)cc1 | 13
56 | O=C(Cn1nc(-c2ccccc2)c2ccccc2c1=O)Nc1ccccc1 | 43
57 | O=C(Cn1nc(Cc2ccccc2)c2ccccc2c1=O)Nc1cccc(Cl)c1 | 10.8
58 | COc1ccc(NC(=O)Cn2nc(-c3ccccc3)c3ccccc3c2=O)cc1 | 77

test system: HepG2; test: Cell cycle arrest in human HepG2 cells assessed as accumulation at preG1 phase at IC50 for 24 hrs by propidium iodide staining-based FACS analysis relative to untreated control; type: functional; details: not given; summary of the method: as §1

Row | Compound | Activity | Ratio
59 | O=C(Cn1nc(-c2ccccc2)c2ccccc2c1=O)Nc1cccc(C(F)(F)F)c1 | inactive | 
60 | O=C(Cn1nc(Cc2ccccc2)c2ccccc2c1=O)Nc1ccccc1Cl |  | 28
61 | O=C(Cn1nc(-c2ccccc2)c2ccccc2c1=O)Nc1cccc(Cl)c1 | inactive | 
62 | O=C(Cn1nc(Cc2ccccc2)c2ccccc2c1=O)Nc1cccc(C(F)(F)F)c1 |  | 9.4

test system: HepG2; test: Ratio of doxorubicin IC50 to compound IC50 for human HepG2 cells; type: functional; details: not given
Summary of the method: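 SRB growth assay: HepG2 in RPMI-1640 + 10% heat-inactivated FBS, seeded 1000–2000 cells/well, dosed after 24 h with graded concentrations alongside doxorubicin for 72 h; TCA-fixed, SRB-stained, OD 564 nm. IC50 fitted as Boltzmann sigmoidal curve vs untreated controls, three separate experiments; ratio = doxorubicin IC50 / compound IC50 from the same assay.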

Row | Compound | Ratio IC50
63 | O=C(Cn1nc(Cc2ccccc2)c2ccccc2c1=O)Nc1ccccc1Cl | 2.9

test system: HT-29; test: Antiproliferative activity against human HT-29 cells after 72 hrs by SRB assay; type: functional, cell-based; details: HT-29, 72 h; summary of the method: as §2

Row | Compound | IC50 [µM]
64 | COc1ccc(NC(=O)Cn2nc(Cc3ccccc3)c3ccccc3c2=O)cc1 | > 100
65 | O=C(Cn1nc(-c2ccccc2)c2ccccc2c1=O)Nc1cccc(C(F)(F)F)c1 | 41.2
66 | O=C(Cn1nc(Cc2ccccc2)c2ccccc2c1=O)Nc1ccccc1Cl | 42.8
67 | O=C(Cn1nc(Cc2ccccc2)c2ccccc2c1=O)Nc1ccc(F)cc1 | 98
68 | O=C(Cn1nc(-c2ccccc2)c2ccccc2c1=O)Nc1ccc(Cl)cc1 | 4.02
69 | O=C(Cn1nc(-c2ccccc2)c2ccccc2c1=O)Nc1cccc(Cl)c1 | 3.05
70 | COc1cccc2c1C(=O)c1c(O)c3c(c(O)c1C2=O)C[C@@](O)(C(=O)CO)C[C@@H]3O[C@H]1C[C@H](N)[C@H](O)[C@H](C)O1 [DOXORUBICIN] | 7.7
71 | O=C(Cn1nc(Cc2ccccc2)c2ccccc2c1=O)Nc1ccccc1 | 95.4
72 | O=C(Cn1nc(Cc2ccccc2)c2ccccc2c1=O)Nc1cccc(C(F)(F)F)c1 | 61
73 | O=C(Cn1nc(-c2ccccc2)c2ccccc2c1=O)Nc1ccc(F)cc1 | 46.2
74 | O=C(Cn1nc(-c2ccccc2)c2ccccc2c1=O)Nc1ccccc1Cl | 88.6
75 | O=C(Cn1nc(Cc2ccccc2)c2ccccc2c1=O)Nc1ccc(Cl)cc1 | 2.98
76 | O=C(Cn1nc(-c2ccccc2)c2ccccc2c1=O)Nc1ccccc1 | 99
77 | O=C(Cn1nc(Cc2ccccc2)c2ccccc2c1=O)Nc1cccc(Cl)c1 | 3.68
78 | COc1ccc(NC(=O)Cn2nc(-c3ccccc3)c3ccccc3c2=O)cc1 | > 100
